Reference: ChEMBL document CHEMBL1140016, “Arylpropanolamines: selective beta3 agonists arising from strategies to mitigate phase I metabolic transformations” (Bioorg Med Chem Lett, 2007)
pKi: −log10 of the molar value.

Legend:
[1] = target: T1, Beta-3 adrenergic receptor (Homo sapiens, UniProt P13945); experiment: Intrinsic activity at human cloned adrenergic beta3 receptor expressed in CHO cells assessed as cAMP accumulation relative to isoproterenol; assay type: functional, cell-based
Target sequence in this assay (P13945 whole entry, looked up): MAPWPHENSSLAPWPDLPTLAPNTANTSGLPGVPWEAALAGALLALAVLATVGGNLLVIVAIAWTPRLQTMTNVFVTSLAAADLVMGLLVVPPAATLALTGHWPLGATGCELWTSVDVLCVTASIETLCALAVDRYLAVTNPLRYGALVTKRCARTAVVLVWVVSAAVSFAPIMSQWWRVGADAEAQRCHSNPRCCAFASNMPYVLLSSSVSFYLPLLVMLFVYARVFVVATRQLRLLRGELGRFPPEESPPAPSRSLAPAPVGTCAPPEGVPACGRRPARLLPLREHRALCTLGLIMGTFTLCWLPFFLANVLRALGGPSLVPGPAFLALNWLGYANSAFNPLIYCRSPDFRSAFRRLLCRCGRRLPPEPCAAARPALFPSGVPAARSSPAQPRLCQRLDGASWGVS

[2] = target: T1, Beta-3 adrenergic receptor; experiment: Displacement of [125I]iodocyanopindolol from cloned human adrenergic beta-3 receptor expressed in CHO cells; assay type: cell-based
Target sequence in this assay (P13945 whole entry): as the sequence (P13945 whole entry, looked up) above

[3] = target: Beta-2 adrenergic receptor (Homo sapiens, UniProt P07550); experiment: Displacement of [125I]iodocyanopindolol from human cloned adrenergic beta-2 receptor expressed in CHO cells; assay type: cell-based
[4] = target: Beta-1 adrenergic receptor (Cavia porcellus) (UniProt B0FL73); experiment: Intrinsic activity at adrenergic beta-1 receptor in spontaneously beating guinea pig atria assessed as acceleration in contraction relative to isoproterenol
African green monkey [5] = experiment: Effect on tachycardia in African green monkey assessed as change in heart rate at 0.1 mg/kg, iv; assay type: functional, Chlorocebus sabaeus
Procedure, shortened: (§1)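 Single iv dose given to ketamine-sedated African green monkeys, either 0.1 or 0.5 mg/kg as the line states. Three read-outs were recorded after dosing: change in serum free fatty acids (β3 lipolysis), change in serum K+ (a decrease is β2-mediated) and change in heart rate (β1/β2 tachycardia). Changes were tested for significance at P < 0.05.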

African green monkey [6] = experiment: Effect on potassium levels in African green monkey serum at 0.1 mg/kg, iv; assay type: functional, Chlorocebus sabaeus; design: unit not given beside the values; procedure, shortened: as §1
[7] = target: Beta-1 adrenergic receptor (Homo sapiens, UniProt P08588); experiment: Displacement of [125I]iodocyanopindolol from human cloned adrenergic beta-1 receptor expressed in CHO cells; assay type: cell-based
African green monkey [8] = experiment: Ratio of effect on tachycardia to ED50 for lipolysis in African green monkey; assay type: functional, Chlorocebus sabaeus
Procedure, shortened: (§2)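 Compounds were given iv to ketamine-sedated African green monkeys across a range of doses. Lipolysis ED50 (mg/kg) came from the rise in serum free fatty acids. Onset doses were the lowest doses giving a statistically significant rise in heart rate (β1) or fall in serum K+ (β2). Each margin is the onset dose divided by the lipolysis ED50.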

African green monkey [9] = experiment: Effect on lipolysis in iv dosed African green monkey; assay type: functional; settings: Chlorocebus sabaeus; procedure, shortened: as §2
African green monkey [10] = experiment: Effect on African green monkey assessed as change in free fatty acid level at 0.1 mg/kg, iv; assay type: functional, Chlorocebus sabaeus; procedure, shortened: as §1
African green monkey [11] = experiment: Ratio of serum potassium concentration to ED50 for lipolysis in African green monkey; assay type: functional, Chlorocebus sabaeus; procedure, shortened: as §2
African green monkey [12] = experiment: Effect on free fatty acid level in African green monkey serum at 0.5 mg/kg, iv; assay type: functional, Chlorocebus sabaeus; procedure, shortened: as §1
African green monkey [13] = experiment: Effect on African green monkey serum assessed as potassium concentration at 0.5 mg/kg, iv; assay type: functional, Chlorocebus sabaeus; procedure, shortened: as §1
African green monkey [14] = experiment: Effect on tachycardia in African green monkey assessed as change in heart rate at 0.5 mg/kg, iv; assay type: functional, Chlorocebus sabaeus; procedure, shortened: as §1

Chain of Beta-2 adrenergic receptor (P07550 whole entry): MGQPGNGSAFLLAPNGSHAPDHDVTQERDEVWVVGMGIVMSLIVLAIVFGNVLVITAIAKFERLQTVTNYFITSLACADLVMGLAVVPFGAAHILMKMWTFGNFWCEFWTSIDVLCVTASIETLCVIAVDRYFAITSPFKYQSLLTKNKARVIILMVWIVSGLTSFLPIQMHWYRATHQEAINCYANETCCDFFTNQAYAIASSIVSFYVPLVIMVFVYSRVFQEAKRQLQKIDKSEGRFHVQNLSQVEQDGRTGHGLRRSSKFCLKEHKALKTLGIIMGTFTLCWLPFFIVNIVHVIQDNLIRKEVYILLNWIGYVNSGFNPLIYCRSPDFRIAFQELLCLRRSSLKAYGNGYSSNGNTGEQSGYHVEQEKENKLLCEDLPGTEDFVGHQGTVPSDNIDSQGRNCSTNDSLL
Chain of Beta-1 adrenergic receptor (P08588 whole entry): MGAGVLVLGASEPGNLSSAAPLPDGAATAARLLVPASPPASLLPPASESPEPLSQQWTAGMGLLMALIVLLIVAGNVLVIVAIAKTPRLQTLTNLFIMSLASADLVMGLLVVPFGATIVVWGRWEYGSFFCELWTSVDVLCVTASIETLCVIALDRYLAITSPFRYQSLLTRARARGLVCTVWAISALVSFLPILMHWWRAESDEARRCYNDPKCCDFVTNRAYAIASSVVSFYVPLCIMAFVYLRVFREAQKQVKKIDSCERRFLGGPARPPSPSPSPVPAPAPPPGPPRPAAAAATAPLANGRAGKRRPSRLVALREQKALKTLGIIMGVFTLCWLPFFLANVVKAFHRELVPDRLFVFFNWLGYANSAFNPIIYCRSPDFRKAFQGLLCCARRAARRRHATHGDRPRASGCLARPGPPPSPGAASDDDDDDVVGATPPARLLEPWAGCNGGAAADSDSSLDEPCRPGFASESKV
Chain of Beta-1 adrenergic receptor (Cavia porcellus) (B0FL73 1-467): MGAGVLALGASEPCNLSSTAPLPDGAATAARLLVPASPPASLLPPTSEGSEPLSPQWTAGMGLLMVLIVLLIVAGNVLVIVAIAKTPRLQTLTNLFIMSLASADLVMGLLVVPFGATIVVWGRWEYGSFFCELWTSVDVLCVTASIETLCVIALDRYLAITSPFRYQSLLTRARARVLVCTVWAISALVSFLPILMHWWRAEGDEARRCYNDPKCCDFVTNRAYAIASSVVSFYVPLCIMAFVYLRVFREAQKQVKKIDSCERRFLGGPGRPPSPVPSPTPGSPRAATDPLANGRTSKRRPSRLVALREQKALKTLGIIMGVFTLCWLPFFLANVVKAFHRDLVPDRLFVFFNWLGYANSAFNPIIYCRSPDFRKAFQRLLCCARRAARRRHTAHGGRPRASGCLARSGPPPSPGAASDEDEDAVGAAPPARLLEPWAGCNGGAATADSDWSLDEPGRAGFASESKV

Structure (SMILES)	Intrinsic activity [1] [%]	pKi [2]	pKi [3]	Intrinsic activity [4] [%]	Activity (African green monkey [5])	Activity (African green monkey [6])	pKi [7]	Ratio (African green monkey [8])	ED50 (African green monkey [9]) [µg/kg]	Activity (African green monkey [10])	Ratio (African green monkey [11])	Activity (African green monkey [12])	Activity (African green monkey [13])	Activity (African green monkey [14])
COc1ccc([C@@H](Cc2ccccc2)NC[C@@H](O)Cc2ccc(O)c(NS(C)(=O)=O)c2)cc1OC	86	8.22	7.18	60	24	-0.08	5.59	3	9	1.06	>55	–	–	–
COc1ccc(C(NC[C@H](O)c2ccc(O)c(NS(C)(=O)=O)c2F)c2ccc(OC)cc2)cc1	24	5.77	–	–	–	–	–	–	–	–	–	0.39	-0.49	4
